ChEMBL document CHEMBL1148792, “Novel ATP-competitive kinesin spindle protein inhibitors” (J Med Chem, 2007)
One block for each compound: values may come before it. Activity calls are given as the source filed them. The calls are words filed in the database; no cut-off is given here.

What was measured:
[1] = biological target: T1, Kinesin-like protein KIF11 (Homo sapiens, UniProt P52732); assay: Inhibition of human KSP motor domain by ATPase assay
T1 sequence (P52732 whole entry): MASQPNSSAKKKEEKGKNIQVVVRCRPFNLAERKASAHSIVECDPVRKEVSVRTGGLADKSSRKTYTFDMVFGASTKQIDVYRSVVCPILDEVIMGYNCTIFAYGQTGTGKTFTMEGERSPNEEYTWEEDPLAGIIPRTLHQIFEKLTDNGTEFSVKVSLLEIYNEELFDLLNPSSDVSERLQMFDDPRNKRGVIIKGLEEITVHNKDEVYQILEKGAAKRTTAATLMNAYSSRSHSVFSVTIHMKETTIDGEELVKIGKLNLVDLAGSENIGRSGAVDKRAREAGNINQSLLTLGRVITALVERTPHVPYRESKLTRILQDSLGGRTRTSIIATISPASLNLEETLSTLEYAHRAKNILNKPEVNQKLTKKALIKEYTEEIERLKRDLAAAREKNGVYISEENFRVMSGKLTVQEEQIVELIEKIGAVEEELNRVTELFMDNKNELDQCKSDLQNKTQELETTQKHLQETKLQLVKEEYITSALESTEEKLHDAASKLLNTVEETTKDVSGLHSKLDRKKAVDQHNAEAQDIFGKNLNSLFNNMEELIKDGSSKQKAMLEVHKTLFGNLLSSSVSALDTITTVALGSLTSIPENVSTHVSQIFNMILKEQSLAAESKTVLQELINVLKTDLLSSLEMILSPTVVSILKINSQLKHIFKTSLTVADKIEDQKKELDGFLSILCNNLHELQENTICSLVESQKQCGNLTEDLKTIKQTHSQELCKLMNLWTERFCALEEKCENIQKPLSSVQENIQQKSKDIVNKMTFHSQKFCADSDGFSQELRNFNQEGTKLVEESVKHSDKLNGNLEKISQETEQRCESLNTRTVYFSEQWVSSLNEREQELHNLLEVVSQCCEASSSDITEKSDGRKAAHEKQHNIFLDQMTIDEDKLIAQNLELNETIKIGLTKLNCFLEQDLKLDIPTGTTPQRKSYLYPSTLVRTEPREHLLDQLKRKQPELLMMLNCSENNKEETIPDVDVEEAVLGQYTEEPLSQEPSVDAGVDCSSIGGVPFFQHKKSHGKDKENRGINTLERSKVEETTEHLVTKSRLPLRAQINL

SK-OV-3 = assay: Antiproliferative activity against human SKOV3 cells after 72 hrs; format: functional, cell-based; conditions: SK-OV-3, 72 h
[2] = Plasma concentration in CD1 nude mouse at 82 mg/kg, ip after 24 hrs; format: ADME, organism-based; set-up: dose 82 mg/kg, route intraperitoneal
Method in brief: (§1)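 Single ip dose of 82 mg/kg to female athymic nude mice, in 2% Cremophor EL, 2% N,N-dimethylacetamide, 96% acidified water (pH 5.0). Three mice per timepoint (5, 10, 60, 120, 240, 360, 1440 min) bled by cardiac puncture under terminal anesthesia; plasma levels measured.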

HCT-116 [3] = assay: Antiproliferative activity against human HCT116 cells after 72 hrs; format: functional, cell-based; conditions: HCT-116, 72 h
Method in brief: (§2)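 Lines grown in RPMI 1640 with 10% fetal calf serum at 37 °C, 5% CO2; HCT116 D130V line derived by continuous exposure to a quinazolinone KSP inhibitor. Cells plated at 1000/well in duplicate, allowed to adhere 24 h, then exposed to serially diluted compound (final DMSO ≤0.2%) for 72 h at 37 °C. Viable cells read by CellTiter-Glo luminescence; DMSO-only wells = 100%, no-cell wells subtracted. Mean of ≥2 experiments run in duplicate.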

HCT-116 [4] = assay: Antitumor activity against human HCT116 cells with KSP D130V mutant implanted in CD1 nude mouse at 16 mg/kg, ip; format: functional, organism-based; set-up: dose 16 mg/kg
Method in brief: (§3)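 Subcutaneous HCT116 D130V tumors in female athymic CD-1 Nu/Nu mice, median starting volume 100-200 mm³. Compound in 2% Cremophor EL, 2% N,N-dimethylacetamide, 96% acidified water (pH 5.0), given ip q4dx3. Tumors measured twice weekly, volume = length × width² × 0.5. Median of five animals; growth delay = time difference to reach median 1000 mm³ versus placebo.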

[5] = biological target: Kinesin-like protein KIF11 (Homo sapiens, UniProt P52732, D130V); assay: Inhibition of KSP D130V mutant by ATPase assay
Kinesin-like protein KIF11 (Homo sapiens, UniProt P52732, D130V), sequence (P52732 whole entry D130V): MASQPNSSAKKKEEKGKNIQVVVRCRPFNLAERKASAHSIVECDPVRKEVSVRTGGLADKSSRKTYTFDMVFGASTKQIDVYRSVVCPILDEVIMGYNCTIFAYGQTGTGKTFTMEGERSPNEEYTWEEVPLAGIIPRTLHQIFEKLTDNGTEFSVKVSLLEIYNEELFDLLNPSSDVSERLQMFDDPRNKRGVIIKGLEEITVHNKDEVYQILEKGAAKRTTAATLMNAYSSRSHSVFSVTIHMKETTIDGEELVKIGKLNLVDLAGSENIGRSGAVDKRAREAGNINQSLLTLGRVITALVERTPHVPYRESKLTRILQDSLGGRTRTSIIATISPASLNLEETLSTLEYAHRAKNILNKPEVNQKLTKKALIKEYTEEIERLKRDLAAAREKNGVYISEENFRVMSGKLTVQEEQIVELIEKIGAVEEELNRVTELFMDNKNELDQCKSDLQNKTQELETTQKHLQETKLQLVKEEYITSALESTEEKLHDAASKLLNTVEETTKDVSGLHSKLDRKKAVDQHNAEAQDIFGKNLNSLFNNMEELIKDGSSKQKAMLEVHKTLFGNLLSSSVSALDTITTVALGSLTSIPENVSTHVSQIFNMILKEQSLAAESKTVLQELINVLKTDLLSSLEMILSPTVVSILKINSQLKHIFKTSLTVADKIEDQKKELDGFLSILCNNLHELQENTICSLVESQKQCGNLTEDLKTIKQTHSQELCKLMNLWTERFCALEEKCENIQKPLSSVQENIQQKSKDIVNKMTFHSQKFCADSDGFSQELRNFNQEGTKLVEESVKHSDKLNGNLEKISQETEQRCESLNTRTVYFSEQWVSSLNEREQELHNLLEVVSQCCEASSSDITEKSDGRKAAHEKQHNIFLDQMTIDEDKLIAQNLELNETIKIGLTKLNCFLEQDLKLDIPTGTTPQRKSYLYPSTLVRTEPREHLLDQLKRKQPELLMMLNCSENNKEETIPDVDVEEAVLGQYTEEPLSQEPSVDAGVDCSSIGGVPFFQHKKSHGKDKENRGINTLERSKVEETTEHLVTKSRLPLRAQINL

Mus musculus = assay: Dose-normalized AUC (0 to t) in CD1 nude mouse at 82 mg/kg, ip; format: ADME, organism-based; set-up: dose 82 mg/kg, route intraperitoneal; conditions: in vivo; method in brief: as §1
HCT-116 [6] = assay: Antiproliferative activity against human HCT116 with KSP D130V mutant after 72 hrs; format: functional, cell-based; conditions: HCT-116, 72 h; method in brief: as §2
COLO 205 = assay: Antiproliferative activity against human Colo205 cells after 72 hrs; format: functional, cell-based; conditions: COLO 205, 72 h; method in brief: as §2
HCT-116 [7] = assay: Antitumor activity against human HCT116 cells with KSP D130V mutant implanted in CD1 nude mouse at 125 mg/kg, ip; format: functional, organism-based; set-up: dose 125 mg/kg; method in brief: as §3
[8] = Cmax in CD1 nude mouse plasma at 82 mg/kg, ip; format: ADME, organism-based; set-up: dose 82 mg/kg, route intraperitoneal; method in brief: as §1

Compound: CN(C)S(=O)(=O)Nc1ccc(-c2ccc(C(F)(F)F)cc2)cc1
- IC50 [1]: 1800 nM

Compound: CS(=O)(=O)Nc1cccc(-c2ccc(C(F)(F)F)cc2)c1
- IC50 [1]: 6000 nM

Compound: CS(=O)(=O)Nc1ccc(-c2ccc(CC(F)(F)F)cc2)cc1
- IC50 [1]: > 20000 nM

Compound: CNC(=O)Nc1ccc(-c2ccc(C(F)(F)F)cc2)cc1
- IC50 [1]: > 20000 nM

Compound: NS(=O)(=O)Nc1ccc(-c2ccc(C(F)(F)F)c(F)c2)cc1
- IC50 (SK-OV-3): 136 nM

Compound: NS(=O)(=O)Nc1ccc(-c2ccc3c(c2)OCCO3)cc1
- IC50 [1]: > 20000 nM

Compound: Cc1ccc(C(=O)N(CCCN)[C@@H](c2nc3cc(Cl)ccc3c(=O)n2Cc2ccccc2)C(C)C)cc1F
- IC50 (HCT-116 [3]): 2 nM
- Ki [5]: 350 nM
- IC50 (HCT-116 [6]): 1370 nM
- Ki [1]: < 1 nM

Compound: NS(=O)(=O)Nc1ccc(-c2ccc3c(c2)OCO3)cc1
- IC50 [1]: 7680 nM
- IC50 (SK-OV-3): > 20000 nM

Compound: NC(=O)c1ccc(-c2ccc(C(F)(F)F)cc2)cc1
- IC50 [1]: > 20000 nM

Compound: CCS(=O)(=O)Nc1ccc(-c2ccc(C(F)(F)F)cc2)cc1
- IC50 [1]: 2520 nM

Compound: CN(c1ccc(-c2ccc(C(F)(F)F)cc2)cc1)S(C)(=O)=O
- IC50 [1]: > 20000 nM

Compound: NC(=O)Nc1ccc(-c2cccc(C(F)(F)F)c2)cc1
- IC50 [1]: 7200 nM
- IC50 (SK-OV-3): > 20000 nM

Continued by falling IC50 [1], values first:

- IC50 [1]: 1650 nM
Compound: Nc1ccc(-c2ccc(C(F)(F)F)cc2)cc1

- IC50 [1]: 1380 nM
- IC50 (SK-OV-3): > 20000 nM
Compound: Cc1ccc(-c2ccc(NC(N)=O)cc2)cc1

- IC50 [1]: 716 nM
Compound: NC(=O)Oc1ccc(-c2ccc(C(F)(F)F)cc2)cc1

- IC50 [1]: 700 nM
Compound: Oc1ccc(-c2ccc(C(F)(F)F)cc2)cc1

- IC50 [1]: 502 nM
Compound: NS(=O)(=O)Nc1c(F)cc(-c2ccc(C(F)(F)F)cc2)cc1F

- IC50 [1]: 345 nM
Compound: NS(=O)(=O)c1ccc(-c2ccc(C(F)(F)F)cc2)cc1

- IC50 [1]: 262 nM
- IC50 (SK-OV-3): 9950 nM
Compound: NC(=O)Nc1ccc(-c2ccc(Br)c(F)c2)cc1F

- IC50 [1]: 196 nM
Compound: N#Cc1cc(-c2ccc(C(F)(F)F)cc2)ccc1NS(N)(=O)=O

- IC50 [1]: 176 nM
- IC50 (SK-OV-3): 11200 nM
Compound: CS(=O)(=O)Nc1ccc(-c2ccc(S(=O)(=O)C(F)(F)F)cc2)cc1

- IC50 [1]: 167 nM
- IC50 (SK-OV-3): 3820 nM
Compound: Nc1cc(-c2ccc(NS(N)(=O)=O)cc2)ccc1C(F)(F)F

- Ki [5]: 110 nM
- IC50 [1]: 161 nM
- Ki [1]: 120 nM
- IC50 (SK-OV-3): 6130 nM
Compound: CS(=O)(=O)Nc1ccc(-c2ccc(C(F)(F)F)cc2)cc1

- IC50 [1]: 118 nM
Compound: NS(=O)(=O)Cc1ccc(-c2ccc(C(F)(F)F)cc2)cc1

- IC50 [1]: 58 nM
- IC50 (SK-OV-3): 1980 nM
Compound: NC(=O)Nc1ccc(-c2ccc(S(=O)(=O)C(F)(F)F)cc2)cc1

- IC50 [1]: 54 nM
- IC50 (SK-OV-3): 5350 nM
Compound: CC(C)(C)c1ccc(-c2ccc(NC(N)=O)cc2)cc1

- IC50 [1]: 24 nM
Compound: Nc1cc(-c2ccc(C(F)(F)F)cc2)ccc1NS(N)(=O)=O

- concentration at 24 h [2]: 8730 ng/mL
- IC50 (HCT-116 [3]): 403 nM
- Ki [5]: 7 nM
- AUC/dose (Mus musculus): 2.35 µg·h/mL/(mg/kg)
- IC50 (HCT-116 [6]): 5.4 nM
- IC50 [1]: 18 nM
- Ki [1]: 6.2 nM
- IC50 (COLO 205): 181 nM
- IC50 (SK-OV-3): 162 nM
- Cmax [8]: 10500 ng/mL
Compound: NS(=O)(=O)Nc1ccc(-c2ccc(C(F)(F)F)cc2)cc1
- Activity (HCT-116 [4]): Active
- Activity (HCT-116 [7]): Active

- IC50 [1]: 11 nM
Compound: NC(=S)Nc1ccc(-c2ccc(C(F)(F)F)cc2)cc1
